The nature of series [1]: folding enthalpy; higher = less favourable; fluorescence melt of hairpins on a sequencing array, two-state fit. The following applies: sodium 0.088 M. The procedure, abridged:
(§1)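 Melting temperature and folding enthalpy were derived from bootstrapped two-state fits. The fitted temperatures were raised by 9.35 °C to agree with UV melts, and four replicates were combined by inverse variance. The underlying data were Cy3 fluorescence images of library hairpins, with annealed Cy3 and quencher oligos, on a sequenced MiSeq flow cell in 50 mM Na-HEPES pH 8.0, 25 mM NaCl, taken in 2.5 °C steps up to 60 °C, normalised to pre-quench Cy3 and to control constructs.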

A short description of series [2]: melting temperature; fluorescence melt of hairpins on a sequencing array, two-state fit, raised by 9.35 °C to match UV melts. The settings on record: sodium 0.088 M. The procedure, abridged: as §1

Turning to CGAGCGGAAACGCCCTCG ((((((....)))..))), in series [1], the folding enthalpy was -12.8 kcal/mol. The Tm in series [2] is 35.9 °C.
For CGAGCGGAAACGCCTCG ((((((....))).))) the same measures were -29.6 kcal/mol and 52.3 °C.
In the case of CGAGCGGAAACGCGATCG ((((((....)))..))), in series [1], the folding enthalpy is -12.1 kcal/mol. In addition, the Tm in series [2] was 47 °C.
Take CGAGCGGAAACGCTTTCG ((((((....)))..))): the folding enthalpy in series [1] was -11.8 kcal/mol. Besides, in series [2], the Tm is 30.4 °C.
Consider CGAGGCGGAAACGCATCG (((.(((....))).))), for which the folding enthalpy in series [1] is -37 kcal/mol. Besides, the Tm in series [2] turned out to be 64.2 °C.
CGAGGCGGAAACGCTCG (((.(((....)))))): the folding enthalpy in series [1] was -20.5 kcal/mol. In series [2], the Tm worked out at 51 °C.
Take CGAGTCCGGAAACGGTCG (((..(((....)))))): the folding enthalpy in series [1] was -12.3 kcal/mol. For the same sequence, the Tm in series [2] amounted to 42.4 °C.
Turning to CGAGTCGGAAACGAATCG (((.(((....))).))), in series [1], the folding enthalpy was -39.9 kcal/mol. Also, the Tm in series [2] was determined as 52.2 °C.
For the sequence CGAGTGCGGAAACGCTCG (((..(((....)))))), the folding enthalpy in series [1] is -21.6 kcal/mol. In addition, the Tm in series [2] was 47.7 °C.
For CGATCCGGAAACGGCTCG (((.(((....))).))) the same measures were -28.7 kcal/mol and 48.1 °C.
For CGATCGGAAACGAACTCG ((((((....)))..))) the same measures were -9.8 kcal/mol and 24.4 °C.
With CGATCGGAAACGACTTCG ((((((....)))..))), the folding enthalpy in series [1] was -11.3 kcal/mol. For the same sequence, the Tm in series [2] was 25.6 °C.
Regarding CGATGACGGAAACGTTCG (((..(((....)))))), the folding enthalpy in series [1] was -29.1 kcal/mol. The Tm in series [2] came to 36.7 °C.
The like results for CGATGCGGAAACGCTCG (((.(((....)))))) were, in that order, -28.4 kcal/mol and 50 °C.
For CGATTCGGAAACGATTCG (((.(((....))).))) the same measures were -33.2 kcal/mol and 45.8 °C.
For CGCAAACGGAAACGTGCG (((..(((....)))))) the same measures were -36.2 kcal/mol and 50.9 °C.
For the sequence CGCACGGAAACGTAGGCG ((((((....)))..))), the folding enthalpy in series [1] is -30.6 kcal/mol. Also, the Tm in series [2] was 46.3 °C.
On to CGCACGGAAACGTATGCG ((((((....)))..))), for which the folding enthalpy in series [1] was -35.9 kcal/mol. For the same sequence, the Tm in series [2] was 46.7 °C.
For the sequence CGCACGGAAACGTGGCG ((((((....))).))), the folding enthalpy in series [1] was -25.9 kcal/mol. Also, in series [2], the Tm is 54.2 °C.
For CGCAGCGGAAACGCAGCG (((.(((....))).))), the folding enthalpy in series [1] was -29.9 kcal/mol. Further, the Tm in series [2] came to 68.5 °C.
In the case of CGCCACGGAAACGTGCG (((.(((....)))))), the folding enthalpy in series [1] is -24.7 kcal/mol. Also, the Tm in series [2] was 54.4 °C.
Take CGCCACGGAAACGTTGCG (((.(((....))).))): in series [1], the folding enthalpy is -33.4 kcal/mol. In series [2], the Tm amounted to 51.1 °C.
On to CGCCCCGGAAACGGCGCG (((.(((....))).))), for which the folding enthalpy in series [1] was -36.5 kcal/mol. Besides, in series [2], the Tm amounted to 52.1 °C.
With CGCCCGGAAACGGATGCG ((((((....)))..))), in series [1], the folding enthalpy was -25 kcal/mol. In addition, the Tm in series [2] was 48.4 °C.
Regarding CGCCCGGAAACGGCAGCG ((((((....)))..))), in series [1], the folding enthalpy is -30.7 kcal/mol. Also, the Tm in series [2] amounted to 48.7 °C.
For CGCCCGGAAACGGCGCG ((((((....))).))), in series [1], the folding enthalpy was -26.8 kcal/mol. Further, the Tm in series [2] came to 58.4 °C.
The like results for CGCCCGGAAACGGTGCG ((((((....))).))) were, in that order, -31.7 kcal/mol and 57.9 °C.
Turning to CGCCTCGGAAACGAAGCG (((.(((....))).))), in series [1], the folding enthalpy was -25.9 kcal/mol. Besides, the Tm in series [2] came out at 48.3 °C.
As to CGCCTGCGGAAACGCGCG (((..(((....)))))), the folding enthalpy in series [1] is -16.9 kcal/mol. In addition, the Tm in series [2] worked out at 42.1 °C.
The like results for CGCGCGGAAACGCCTGCG ((((((....)))..))) were, in that order, -17.2 kcal/mol and 46.8 °C.
With CGCGCGGAAACGCTAGCG ((((((....)))..))), the folding enthalpy in series [1] is -31 kcal/mol. Also, the Tm in series [2] was 55.6 °C.
Turning to CGCGGAAAAACCGCG ((...........)), the folding enthalpy in series [1] was -29.7 kcal/mol. Further, in series [2], the Tm came to 65.7 °C.
For CGCGGAACGGTCCGCG ((((((....)))))) the same measures were -38.7 kcal/mol and 61.6 °C.
CGCGGAAGCTCCGCG ((((((...)))))): the folding enthalpy in series [1] is -26.3 kcal/mol. Moreover, the Tm in series [2] turned out to be 68.8 °C.
The like results for CGCGGAATAGTCCGCG ((((((....)))))) were, in that order, -25.5 kcal/mol and 68.5 °C.
For CGCGGAATGATCCGCG ((((((....)))))) the same measures were -39.7 kcal/mol and 62.5 °C.
Take CGCGGAATGGTCCGCG ((((((....)))))): in series [1], the folding enthalpy is -30.2 kcal/mol. Besides, the Tm in series [2] is 69 °C.

(Values after the array DNA melting data of Ke et al. (doi:10.1101/2024.01.08.574731).)
